{"source": "ChEMBL document CHEMBL4428038", "about": "“Overcoming chloroquine resistance in malaria: Design, synthesis and structure-activity relationships of novel chemoreversal agents” (Eur J Med Chem, 2016)", "key": {"[1]": {"tested_on": "Plasmodium falciparum", "assay": "Potentiation of chloroquine-induced antimalarial activity against chloroquine-sensitive Plasmodium falciparum 3D7 isolate MRA-102 assessed as reduction in chloroquine IC50 at 500 nM relative to chloroquine alone", "assay_type": "functional"}, "[2]": {"assay": "Therapeutic index, ratio of IC50 for human AC10 cells to EC50 for chloroquine-resistant Plasmodium falciparum K1 isolate MRA-159 CRT CVIET haplotype mutant", "assay_type": "toxicity", "details": "read-out: Ratio IC50/EC50", "summary_of_the_method": "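Host-cell IC50 was measured by ATP-luminescence viability assay in TAMH hepatocytes (mean of n = 4 independent determinations) or AC10 cardiomyocytes. Each IC50 was divided by the K1 EC50, the concentration of chemoreversal agent that halves the chloroquine concentration needed for 50% parasite inhibition.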"}, "[3]": {"tested_on": "T1, Chloroquine resistance transporter (Plasmodium falciparum), Q9N623 [K76T]", "T1 sequence (whole entry)": "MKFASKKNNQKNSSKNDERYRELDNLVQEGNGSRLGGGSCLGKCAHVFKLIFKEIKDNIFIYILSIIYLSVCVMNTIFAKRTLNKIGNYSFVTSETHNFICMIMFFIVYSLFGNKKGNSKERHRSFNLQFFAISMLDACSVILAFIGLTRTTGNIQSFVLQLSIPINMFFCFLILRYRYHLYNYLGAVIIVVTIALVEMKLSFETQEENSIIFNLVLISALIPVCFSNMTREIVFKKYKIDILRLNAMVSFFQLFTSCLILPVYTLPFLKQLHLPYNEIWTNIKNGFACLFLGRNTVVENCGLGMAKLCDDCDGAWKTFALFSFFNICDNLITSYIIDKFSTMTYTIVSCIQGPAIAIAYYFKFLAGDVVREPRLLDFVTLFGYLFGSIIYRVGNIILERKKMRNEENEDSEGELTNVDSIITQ", "assay": "Inhibition of CRT K76T mutant in chloroquine-resistant Plasmodium falciparum Dd2 isolate MRA-156 assessed as reversal of chloroquine resistance by measuring reduction in chloroquine IC50 at 500 nM relative to chloroquine alone"}, "[4]": {"tested_on": "Plasmodium falciparum 7G8", "assay": "Inhibition of CRT SVMNT haplotype mutant in intermediate chloroquine-resistant Plasmodium falciparum 7G8 isolate MRA-154 t assessed as reversal of chloroquine resistance by measuring reduction in chloroquine IC50 at 500 nM relative to chloroquine alone"}, "[5]": {"tested_on": "Plasmodium falciparum", "assay": "Intrinsic antimalarial activity against chloroquine-resistant Plasmodium falciparum K1 isolate MRA-159 harboring CRT CVIET haplotype mutant assessed as reduction in parasite viability at 500 nM", "assay_type": "functional, organism-based"}, "[6]": {"tested_on": "Plasmodium falciparum K1", "assay": "Inhibition of CRT CVIET haplotype mutant in Plasmodium falciparum K1 isolate MRA-159 infected in erythrocytes assessed as chloroquine-coumarin probe accumulation at 10 uM after 10 hrs by Hoechst 33342 staining based flow cytometry (reference value: 35.57 +/- 3.84%)", "assay_type": "cell-based", "parameters": "scale not given: the % may be the effect or the level left", "summary_of_the_method": "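Infected erythrocyte cultures at 2.5% hematocrit and 7–12% parasitemia, synchronized to late-ring/early-trophozoite stage, were incubated with chloroquine-coumarin probe plus test agent for 10 h at 37 C. Cells were then washed, resuspended in PBS and read by flow cytometry (405 nm excitation, 450/50 filter). Hoechst-stained duplicate wells set parasitemia. Uptake = % infected erythrocytes fluorescent. Controls: PBS (negative), desipramine and parent compound (positive). ≥3 independent experiments; mean ± SEM.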"}, "[7]": {"assay": "Permeability of compound incubated for 16 hrs at pH 7.4 by PAMPA", "assay_type": "ADME", "details": "read-out: Peff"}, "[8]": {"assay": "Aqueous kinetic solubility of compound in pH 7.4 solution incubated for 24 hrs", "assay_type": "physicochemical", "details": "aqueous solution pH 7.4, pH 7.4; read-out: Kinetic_solubility"}, "[9]": {"tested_on": "T1, Chloroquine resistance transporter (Plasmodium falciparum), Q9N623 [K76T]", "assay": "Inhibition of CRT K76T mutant in chloroquine/artemisinin-resistant Plasmodium falciparum NHP4773 assessed as reversal of chloroquine resistance by measuring reduction in chloroquine IC50 at 500 nM relative to chloroquine alone"}}, "note": "Active and inactive are the calls of the source. No cut-off for these calls is given here."}
{"compound": "c1ccc(CN[C@@H]2C3CCN(CC3)[C@@H]2Cc2ccccc2)cc1", "note": "(relative stereo)", "values": [{"measurement": "Ratio IC50", "setting": "[1]", "value": 1.26}, {"measurement": "selectivity ratio", "setting": "[2]", "value": 420}, {"measurement": "Ratio IC50", "setting": "[3]", "value": 0.6}, {"measurement": "Ratio IC50", "setting": "[4]", "value": 0.8}, {"measurement": "Activity", "setting": "[5]", "value": "inactive"}, {"measurement": "Activity", "setting": "[6]", "value": 83.4, "unit": "%"}, {"measurement": "Papp at 16 h", "setting": "[7]", "value": 14.5, "unit": "×10⁻⁶ cm/s"}, {"measurement": "solubility kinetic at 24 h", "setting": "[8]", "value": "> 310", "unit": "µg/mL"}, {"measurement": "Ratio IC50", "setting": "[9]", "value": 0.45}]}
